The source made the active and inactive calls.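 How the source made its calls, unless noted: active means visually confirmed hit in the image check and inhibition above 20%; inconclusive means visually confirmed hit but inhibition not above 20%; inactive means no visual hit in the image check.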

Assay [1] can be described thus: inhibitors of TNFa-induced NFkB p65 translocation, primary screen, imaging, HUVEC, MLSMR starter and 10KST1 sets (AID 438;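 active means inhibition above 20% together with a positive visual image hit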;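 further: compound added about 3h40 before a 20 min TNFalpha stimulation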;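 on inhibition: signal is the nuclear over cytoplasmic p65 intensity ratio per well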). The note with it: HUVEC TNFa-induced p65 nuclear translocation; cell count: measured here: nuclei count (cytotoxicity indicator), at 2.08 µM; inhibition: at 2 µM, stronger effect = higher value, 0% TNFa-plus-vehicle, 100% no-TNFa wells.
Assay [2] is described as follows: inhibitors of mutant huntingtin aggregation, primary screen, imaging, exon1htt(103Q)mCFP cells, high-content imaging (AID 483;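 active means visual image review flags a hit and inhibition of aggregation exceeds 20%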;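 further: compound exposure lasted 3 days before fixation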;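 on nuclei count: percent of the per-plate median nuclei count of sample wells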). To be noted: exon1htt(103Q)mCFP cell line, aggregate imaging, at 2 µM; inhibition of aggregation: stronger effect = higher value; nuclei count: measured here: cell count, toxicity.
The nature of assay [3]: inhibitors of E-selectin induction by TNFa, primary screen, imaging, HUVEC, immunofluorescence, MLSMR starter and 10KST1 sets (AID 487).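 On inhibition: signal is fraction of cell area covered by stained E-selectin grains.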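 On nuclei count: 100% = median nuclei count of all wells on the same plate.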 To be noted: HUVEC TNFalpha-induced E-selectin immunofluorescence imaging, at 2 µM; inhibition: stronger effect = higher value; nuclei count: measured here: cell number, toxicity.
Assay [4] concerns the target Voltage-gated potassium channel subunit beta-2 (Rattus norvegicus) (UniProt P62483). Kind of assay: KvBeta enzyme negative modulators, primary screen, biochemical, NADPH fluorescence (AID 622;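 active means fluorescence slope higher than the sample average by over 3 SD, cut at about -0.22 in these data, passing the limit was not always enough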;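 further: slope of raw intensity against log time taken from 70 to 1610 s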). To be noted: recombinant KvBeta, 4-cyanobenzaldehyde reduction, at 10 µM, stronger effect = higher value.
The target is the same in assay [5]. The assay can be described thus: KvBeta positive modulators, primary screen, biochemical, NADPH fluorescence (AID 623;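 active means NADPH fluorescence slope more negative than the mean of all samples by about 3 SD, 99.7% confidence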;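 further: fluorescence intensity change per second fitted from 20 to 320 s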). The note with it: Recombinant KvBeta, NADPH fluorescence decrease slope, 10 min; at 10 µM; stronger effect = lower value.
For assay [6], the target named is Alpha-2C adrenergic receptor (Homo sapiens) (UniProt P18825). The assay can be described thus: modulators of alpha2C/GIRK thallium flux, primary screen, cell-based, HEK293 alpha2C/GIRK1/2 (AID 624;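 active means fluorescence slope after compound addition differing from the mean of all screened samples at 99.7% confidence, in either direction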;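 further: slope of fluorescence ratio to pre-addition baseline per second over 15 to 24 s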). The note with it: thallium flux BTC fluorescence, at 10 µM, actives lie on both sides.
The nature of assay [7]: inhibitors of larval lipid processing in zebrafish, primary screen, whole organism, PED6 fluorescence, gall bladder and intestine (AID 686;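 active means a full or partial loss of lipid-probe fluorescence in the fish gall bladder, intestine or both, judged by eye; inactive means no fluorescence loss, or compound toxic to the fish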;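 further: larvae 5 to 7 days old with five fish per well; signal comes from phospholipase A2 cleavage of quenched PED6 carried via bile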). The note with it: Zebrafish larvae PED6 lipid processing, fluorescence scoring; screened at 20 µM (by protocol). The procedure, abridged: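 system = live zebrafish larvae aged 5-7 days, whole organism | probe or stimulus = ingested quenched lipid PED6 at 100 nM | doses = 20 µM single dose | timing = overnight exposure | detection = fluorescence microscopy with visual scoring of gall bladder and intestine | read-out = visual per-well fluorescence inhibition score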

Assay [8] is described as follows: inhibitors of Sendai virus-induced IRF3 signaling, primary screen, TLR/RLR signaling modifier project, cell-based, Sendai virus stimulus, luciferase, 10K MLSCN set (AID 602276;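 active means inhibition at or above 50% at 10 µM; inactive means inhibition below 50%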;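 further: firefly luciferase from ISG56 promoter only with Renilla not read in this screen; 0% = Sendai virus plus DMSO and 100% = medium plus DMSO without virus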). To be noted: HEK293 RL24 IRF3 luciferase reporter, at 10 µM, stronger effect = higher value.
Assay [9] in a line: inhibitors of poly I:C-induced TLR3 signaling, primary screen, cell-based, poly I:C stimulus, luciferase, 10K MLSCN set (AID 602277;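 active means inhibition of the reporter signal at or above 50%; inactive means inhibition below 50%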). To be noted: HEK293-TLR3 RL24 IRF3 luciferase reporter, at 10 µM, stronger effect = higher value. Background: A reporter such as luciferase makes a cellular process visible.

Voltage-gated potassium channel subunit beta-2 (Rattus norvegicus), sequence (P62483 whole entry, looked up): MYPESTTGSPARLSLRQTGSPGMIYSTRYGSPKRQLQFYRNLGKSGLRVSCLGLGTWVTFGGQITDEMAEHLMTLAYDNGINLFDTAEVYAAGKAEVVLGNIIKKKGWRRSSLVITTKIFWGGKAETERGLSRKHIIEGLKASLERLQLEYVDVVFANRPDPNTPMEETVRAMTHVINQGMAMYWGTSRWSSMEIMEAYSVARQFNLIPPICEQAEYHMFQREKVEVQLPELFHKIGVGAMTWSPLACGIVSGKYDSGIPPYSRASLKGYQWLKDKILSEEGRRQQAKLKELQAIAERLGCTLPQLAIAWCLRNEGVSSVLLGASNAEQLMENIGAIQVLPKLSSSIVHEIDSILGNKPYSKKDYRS
Alpha-2C adrenergic receptor (Homo sapiens), sequence (P18825 whole entry, looked up): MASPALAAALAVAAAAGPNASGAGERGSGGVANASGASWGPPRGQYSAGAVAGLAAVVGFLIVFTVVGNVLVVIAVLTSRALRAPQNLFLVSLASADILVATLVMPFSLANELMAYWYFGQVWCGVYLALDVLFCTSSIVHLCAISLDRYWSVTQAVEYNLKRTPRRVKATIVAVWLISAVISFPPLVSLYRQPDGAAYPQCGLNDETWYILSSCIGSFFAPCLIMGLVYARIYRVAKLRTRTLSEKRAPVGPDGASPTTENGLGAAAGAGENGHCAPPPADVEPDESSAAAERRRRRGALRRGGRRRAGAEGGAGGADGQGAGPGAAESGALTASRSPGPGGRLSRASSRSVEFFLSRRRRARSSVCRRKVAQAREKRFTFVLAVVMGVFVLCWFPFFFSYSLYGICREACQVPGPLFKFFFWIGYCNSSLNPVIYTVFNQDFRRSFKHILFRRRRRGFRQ

`COc1ccc(Br)cc1-c1noc(-c2ccccc2)n1`: the cell count in assay [1] is 357. Also, the inhibition in assay [1] was 3% (inactive); in assay [3] it was -51.1% (inactive); in [8] it was 13.4% (inactive); in assay [9], 99.2% (active). For the same compound, in [2], the inhibition of aggregation is -25.4% (inactive). In addition, the nuclei count in assay [2] was 102%; in assay [3], 109%. The fluorescence slope in [4] was -0.371 (inactive). In [5], the NADPH fluorescence slope was -6.1e-05 (inactive). The slope in [6] is 0.00662 (inactive). In addition, the compound was called inactive in assay [7].
With `O=C1NC(=O)C(CC(=O)N(c2ccccc2)C2(C(=O)NC3CCCC3)CCCCC2)N1` (stereo not drawn), the cell count in [1] stood at 384. The inhibition in assay [1] was -1.1% (inactive); in assay [3] it was -24.5% (inactive); in [8] it was 14.9% (inactive); in assay [9] it was 11.4% (inactive). Also, the inhibition of aggregation in [2] was 25.6% (inactive). Besides, the nuclei count amounted to 83.3% in [2] and 108% in [3]. Besides, the fluorescence slope in assay [4] was -0.391 (inactive). In addition, the NADPH fluorescence slope in assay [5] was -1.3e-05 (inactive). For the same compound, in [6], the slope was 0.00517 (inactive). In addition, the compound was classed as inactive in [7].
For the compound `O=C(CSc1nnc(-c2ccco2)n1CC1CCCO1)NC1CCCC1` (stereo not drawn), the cell count in assay [1] is 336. Further, the inhibition in assay [1] was -6.2% (inactive); in assay [3], -15.3% (inactive); in assay [8] it was 7.82% (inactive); in assay [9] it was 4.4% (inactive). In addition, the inhibition of aggregation in assay [2] was 10.7% (inactive). For the same compound, the nuclei count in assay [2] was 101%; in assay [3], 121%. Besides, in [4], the fluorescence slope was -0.361 (inactive). Besides, the NADPH fluorescence slope in assay [5] is -5.1e-05 (inactive). The slope in assay [6] was 0.00445 (inactive). Moreover, the compound was classed as inactive in assay [7].
Turning to `COc1ccc(Cl)cc1NC(=O)CSc1nncn1-c1cccnc1`, in assay [1], the cell count came to 391. In addition, the inhibition is -10.2% (inactive) in assay [1], 60.5% (active) in assay [3], 15.1% (inactive) in assay [8] and 22.7% (inactive) in assay [9]. In addition, the inhibition of aggregation in [2] was 25.6% (inactive). The nuclei count in assay [2] came to 58.8%; in assay [3], 93.1%. For the same compound, the fluorescence slope in assay [4] was -0.296 (inactive). Further, in assay [5], the NADPH fluorescence slope was 1.5e-05 (inactive). For the same compound, the slope in [6] is 0.00524 (inactive). In addition, the result in assay [7] was inactive.
As to `Cc1ccc(C)c(CSc2nnc(CCN)o2)c1`, the cell count in assay [1] was found to be 431. For the same compound, the inhibition was -14.5% (inactive) in assay [1], -41.1% (inactive) in assay [3], 6.22% (inactive) in assay [8] and 10.2% (inactive) in assay [9]. In assay [2], the inhibition of aggregation is 2.5% (inactive). For the same compound, the nuclei count in [2] worked out at 65.3%; in assay [3], 103%. Further, the fluorescence slope in assay [4] was -0.462 (inactive). Moreover, the NADPH fluorescence slope in assay [5] was -9.3e-06 (inactive). Further, the slope in assay [6] was 0.00535 (inactive). The result in [7] was inactive.
As to `CCOC(=O)c1[nH]c2ccc(C)cc2c1NC(=O)CN1CCCCC1`, the cell count in assay [1] amounted to 672. In addition, the inhibition in assay [1] was 13.7% (inactive); in assay [3] it was -12% (inactive); in assay [8], 13.3% (inactive); in assay [9], 14.1% (inactive). For the same compound, the inhibition of aggregation in assay [2] was 5.6% (inactive). Moreover, the nuclei count in assay [2] came to 93.3%; in [3], 87.9%. In addition, in assay [4], the fluorescence slope was -0.349 (inactive). Moreover, the NADPH fluorescence slope in assay [5] is -2.6e-05 (inactive). For the same compound, the slope in assay [6] was 0.00444 (inactive). Further, the outcome in assay [7] was inactive.
In the case of `O=C(NC1CCCCCC1)c1cc(S(=O)(=O)N2CCC3(CC2)OCCO3)ccc1F`, the cell count in [1] was 503. Moreover, the inhibition in assay [1] was -21.4% (inactive); in assay [3], -16.2% (inactive); in assay [8], -15.5% (inactive); in assay [9], -37.6% (inactive). The inhibition of aggregation in assay [2] is -53.3% (inactive). Moreover, the nuclei count in assay [2] stood at 72.9%; in assay [3] it was 83.7%. In addition, the fluorescence slope in assay [4] is -0.36 (inactive). Moreover, in assay [5], the NADPH fluorescence slope is 9e-06 (inactive). In [6], the slope was 0.00552 (inactive). Also, in assay [7], the result was inactive.
With `CCN(CC)S(=O)(=O)c1ccc(NC(=O)c2cccc3c2C(=O)N(CCOC)C3)cc1`, the cell count in assay [1] was 778. Also, the inhibition is -3.6% (inactive) in assay [1], -84.2% (inactive) in assay [3], 10.3% (inactive) in assay [8] and 26.3% (inactive) in assay [9]. In assay [2], the inhibition of aggregation is 5.3% (inactive). Moreover, the nuclei count in [2] came out at 93.3%; in assay [3] it was 129%. Besides, the fluorescence slope in [4] is -0.244 (inactive). The NADPH fluorescence slope in assay [5] is -2.6e-05 (inactive). For the same compound, the slope in assay [6] is 0.00636 (inactive). Moreover, the compound was called inactive in [7].
For `O=C(c1cccnc1)N1CCN(C(=O)c2ccccc2F)CC1`, in assay [1], the cell count stood at 343. Further, the inhibition was 1% (inactive) in [1], -6% (inactive) in assay [3], -1.4% (inactive) in [8] and 99.3% (active) in assay [9]. Moreover, in assay [2], the inhibition of aggregation was -7.4% (inactive). Further, the values for the nuclei count in assay [2] and in [3] were 97.7% and 114%, respectively. In assay [4], the fluorescence slope is -0.353 (inactive). Besides, the NADPH fluorescence slope in assay [5] is -3.8e-05 (inactive). For the same compound, the slope in assay [6] is 0.00512 (inactive). For the same compound, the compound was called inactive in [7].
With `COCCCN1C(=O)C(O)=C(C(C)=O)C1c1ccccn1` (stereo not drawn), in [1], the cell count amounted to 686. The inhibition in assay [1] is -1.7% (inactive); in assay [3], -38.3% (inactive); in [8] it was 12.4% (inactive); in [9], 14.4% (inactive). For the same compound, the inhibition of aggregation in assay [2] is -2% (inactive). Further, the nuclei count in assay [2] and in [3] was 116% throughout. The fluorescence slope in assay [4] is -0.399 (inactive). Besides, the NADPH fluorescence slope in assay [5] is -6.2e-05 (inactive). Moreover, in [6], the slope is 0.00486 (inactive). Further, in assay [7], the outcome is “active; weak signal in gallbladder only”.
As to `COc1ccc(-c2nnc(SCc3nnc(-c4ccc(Cl)cc4)o3)n2-c2ccccc2)cc1`, the cell count in [1] is 565. Further, the inhibition in [1] was -13.6% (inactive); in [3], 17.2% (inactive); in [8], -45% (inactive); in [9], -62.8% (inactive). In addition, the inhibition of aggregation in [2] was 12.1% (inactive). In addition, the nuclei count in assay [2] stood at 106%; in assay [3], 138%. Further, the fluorescence slope in assay [4] was -0.398 (inactive). Moreover, the NADPH fluorescence slope in assay [5] was -6.2e-05 (inactive). The slope in [6] was 0.00535 (inactive). In addition, the outcome in assay [7] was inactive.
Regarding `N#Cc1ccc(CSc2nnc(-c3ccccn3)n2-c2ccccc2)cc1`, in assay [1], the cell count stood at 363. The inhibition in assay [1] was 5.8% (inactive); in assay [3], -10.3% (inactive); in assay [8] it was 11.1% (inactive); in assay [9], 9.06% (inactive). Besides, the inhibition of aggregation in assay [2] was 10.4% (inactive). Moreover, the values for the nuclei count in [2] and in assay [3] were 91.3% and 112%, respectively. Besides, the fluorescence slope in assay [4] is -0.426 (inactive). Moreover, the NADPH fluorescence slope in [5] was -1.1e-05 (inactive). For the same compound, the slope in assay [6] is 0.00569 (inactive). The outcome in assay [7] was “active; weak signal in gallbladder and intestine”.
`O=C(Nc1ccc(NC(=O)C2CC2)cn1)c1ccccc1Cl`: the cell count in assay [1] was determined as 745. The inhibition is 2.6% (inactive) in assay [1], -79% (inactive) in assay [3], -65.9% (inactive) in [8] and -212% (inactive) in [9]. Moreover, in [2], the inhibition of aggregation is -13% (inactive). The nuclei count came out at 104% in [2] and 113% in assay [3]. Further, the fluorescence slope in assay [4] was -0.316 (inactive). In addition, the NADPH fluorescence slope in [5] was -8e-07 (inactive). Moreover, the slope in assay [6] was 0.00552 (inactive). Further, the compound was called inactive in assay [7].
Consider `CN(Cc1ccccc1)C(=O)c1cc(-c2ccc(Br)cc2)on1`, for which the cell count in assay [1] came out at 318. Also, the inhibition in assay [1] is 2.4% (inactive); in [3] it was 19.7% (inactive); in assay [8] it was -49.5% (inactive); in assay [9] it was -116% (inactive). Besides, the inhibition of aggregation in assay [2] was 14.9% (inactive). Also, the nuclei count in [2] stood at 107%; in assay [3], 110%. Moreover, the fluorescence slope in [4] was -0.399 (inactive). Further, the NADPH fluorescence slope in assay [5] is -3.6e-05 (inactive). For the same compound, the slope in [6] is 0.00441 (inactive). In addition, the compound was called inactive in assay [7].

As a reminder, the inhibition is the relative decrease from the control value, in per cent.

Values taken from PubChem BioAssay.
